Test results as given in ChEMBL document CHEMBL4007422 (J Med Chem, 2017).
The source made the active and inactive calls. The calls are words filed in the database; no cut-off is given here.

What was measured:
[1] = biological target: 5-hydroxytryptamine receptor 7 (Rattus norvegicus) (UniProt P32305); experiment: Binding affinity to recombinant rat 5-HT7 receptor expressed in CHOK1 cells assessed as inhibition of 5-HT stimulated cAMP accumulation after 4 hrs by luciferase reporter gene assay; assay type: cell-based
Chain of 5-hydroxytryptamine receptor 7 (Rattus norvegicus) (P32305 whole entry): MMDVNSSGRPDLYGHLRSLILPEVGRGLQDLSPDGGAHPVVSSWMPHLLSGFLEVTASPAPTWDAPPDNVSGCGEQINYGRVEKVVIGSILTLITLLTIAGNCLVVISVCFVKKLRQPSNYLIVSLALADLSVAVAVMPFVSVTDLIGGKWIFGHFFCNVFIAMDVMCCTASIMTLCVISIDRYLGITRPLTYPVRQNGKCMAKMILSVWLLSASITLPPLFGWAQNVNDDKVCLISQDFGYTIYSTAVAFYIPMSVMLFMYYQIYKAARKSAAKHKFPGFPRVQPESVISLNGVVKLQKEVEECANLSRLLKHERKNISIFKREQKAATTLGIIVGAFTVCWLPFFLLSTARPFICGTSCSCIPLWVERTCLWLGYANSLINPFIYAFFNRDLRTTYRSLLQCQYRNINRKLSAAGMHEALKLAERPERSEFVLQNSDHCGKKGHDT

[2] = biological target: Cytochrome P450 2D6 (Homo sapiens, UniProt P10635); experiment: Inhibition of CYP2D6 in human liver microsomes in presence of NADPH by LC-MS/MS analysis
Chain of Cytochrome P450 2D6 (P10635 whole entry): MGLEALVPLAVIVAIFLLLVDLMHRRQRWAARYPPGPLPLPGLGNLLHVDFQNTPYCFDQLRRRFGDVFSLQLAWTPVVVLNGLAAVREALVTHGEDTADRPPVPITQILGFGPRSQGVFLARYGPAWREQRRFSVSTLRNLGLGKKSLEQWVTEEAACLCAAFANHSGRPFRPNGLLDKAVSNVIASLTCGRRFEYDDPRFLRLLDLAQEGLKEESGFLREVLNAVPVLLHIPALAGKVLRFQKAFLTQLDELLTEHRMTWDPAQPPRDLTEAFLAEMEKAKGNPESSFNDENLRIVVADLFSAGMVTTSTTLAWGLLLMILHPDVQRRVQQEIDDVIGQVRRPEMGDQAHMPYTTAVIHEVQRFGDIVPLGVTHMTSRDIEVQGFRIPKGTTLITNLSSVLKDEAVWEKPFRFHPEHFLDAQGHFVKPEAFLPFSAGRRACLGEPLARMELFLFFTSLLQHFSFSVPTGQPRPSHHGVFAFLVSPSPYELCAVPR

[3] = Cmax in Wistar rat at 10 mg/kg, po by LC-MS/MS analysis; assay type: ADME, organism-based; parameters: dose 10 mg/kg, route oral; conditions: in vivo
[4] = AUC (0 to t) in Wistar rat at 10 mg/kg, po by LC-MS/MS analysis; assay type: ADME, organism-based; conditions: Wistar, in vivo
[5] = Oral bioavailability in Wistar rat at 10 mg/kg by LC-MS/MS analysis; assay type: ADME, organism-based; conditions: Wistar, in vivo
[6] = Half life in Wistar rat at 10 mg/kg, iv by LC-MS/MS analysis; assay type: ADME, organism-based; conditions: in vivo
[7] = Clearance in Wistar rat at 10 mg/kg, iv by LC-MS/MS analysis; assay type: ADME, organism-based; conditions: in vivo
[8] = Ratio of drug uptake in Wistar rat brain to plasma at 10 mg/kg, po by LC-MS/MS analysis; assay type: ADME, organism-based; conditions: read-out: BPR
[9] = test system: Rattus norvegicus; experiment: Reversal of time-induced amnesia in Wistar rat at 1 to 10 mg/kg, po administered 60 mins prior to testing measured for 3 mins by object recognition test; assay type: functional, organism-based
Method in brief: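 Time-induced object recognition task in rats. Oral dosing at 1, 3 and 10 mg/kg given 60 min before the test; vehicle water for injection 1 mL/kg p.o.; n = 7−12/group. Exploration of novel versus familiar object compared by paired t-test.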

[10] = biological target: D(3) dopamine receptor (Homo sapiens) (UniProt P35462); experiment: Inhibition of recombinant human dopamine D3 receptor expressed in CHOK1 cells at 1 uM by GTPgammaS binding assay; assay type: functional, cell-based
Chain of D(3) dopamine receptor (Homo sapiens) (P35462 whole entry): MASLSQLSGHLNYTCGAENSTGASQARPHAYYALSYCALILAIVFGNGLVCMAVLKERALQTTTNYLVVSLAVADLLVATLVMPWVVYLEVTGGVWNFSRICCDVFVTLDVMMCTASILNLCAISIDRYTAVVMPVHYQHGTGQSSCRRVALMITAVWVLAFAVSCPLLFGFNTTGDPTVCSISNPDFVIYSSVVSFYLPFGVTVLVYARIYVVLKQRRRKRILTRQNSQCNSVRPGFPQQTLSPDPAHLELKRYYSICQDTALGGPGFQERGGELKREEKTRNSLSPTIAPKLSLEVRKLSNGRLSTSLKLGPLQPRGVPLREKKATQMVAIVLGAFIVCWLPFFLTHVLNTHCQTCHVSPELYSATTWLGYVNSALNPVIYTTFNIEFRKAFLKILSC

[11] = biological target: D(3) dopamine receptor (Rattus norvegicus, UniProt P19020); experiment: Displacement of [3H] 7-OH DPAT from recombinant rat dopamine D3 receptor expressed in CHO cells after 60 mins; assay type: cell-based
Chain of D(3) dopamine receptor (P19020 whole entry): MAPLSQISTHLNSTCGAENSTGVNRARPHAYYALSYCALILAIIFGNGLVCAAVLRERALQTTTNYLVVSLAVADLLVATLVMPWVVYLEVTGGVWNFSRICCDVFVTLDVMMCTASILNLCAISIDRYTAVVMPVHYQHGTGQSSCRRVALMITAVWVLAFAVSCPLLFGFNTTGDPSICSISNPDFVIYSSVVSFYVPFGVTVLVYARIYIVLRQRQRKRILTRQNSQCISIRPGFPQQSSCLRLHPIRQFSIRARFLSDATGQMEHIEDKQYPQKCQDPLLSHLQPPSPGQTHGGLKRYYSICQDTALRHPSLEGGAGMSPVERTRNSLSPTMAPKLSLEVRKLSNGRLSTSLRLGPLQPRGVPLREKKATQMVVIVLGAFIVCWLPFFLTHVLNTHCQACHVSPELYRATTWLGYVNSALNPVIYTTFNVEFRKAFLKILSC

[12] = biological target: Voltage-gated inwardly rectifying potassium channel KCNH2 (Homo sapiens, UniProt Q12809); experiment: Inhibition of astemizole binding to human ERG
Chain of Voltage-gated inwardly rectifying potassium channel KCNH2 (Q12809 whole entry): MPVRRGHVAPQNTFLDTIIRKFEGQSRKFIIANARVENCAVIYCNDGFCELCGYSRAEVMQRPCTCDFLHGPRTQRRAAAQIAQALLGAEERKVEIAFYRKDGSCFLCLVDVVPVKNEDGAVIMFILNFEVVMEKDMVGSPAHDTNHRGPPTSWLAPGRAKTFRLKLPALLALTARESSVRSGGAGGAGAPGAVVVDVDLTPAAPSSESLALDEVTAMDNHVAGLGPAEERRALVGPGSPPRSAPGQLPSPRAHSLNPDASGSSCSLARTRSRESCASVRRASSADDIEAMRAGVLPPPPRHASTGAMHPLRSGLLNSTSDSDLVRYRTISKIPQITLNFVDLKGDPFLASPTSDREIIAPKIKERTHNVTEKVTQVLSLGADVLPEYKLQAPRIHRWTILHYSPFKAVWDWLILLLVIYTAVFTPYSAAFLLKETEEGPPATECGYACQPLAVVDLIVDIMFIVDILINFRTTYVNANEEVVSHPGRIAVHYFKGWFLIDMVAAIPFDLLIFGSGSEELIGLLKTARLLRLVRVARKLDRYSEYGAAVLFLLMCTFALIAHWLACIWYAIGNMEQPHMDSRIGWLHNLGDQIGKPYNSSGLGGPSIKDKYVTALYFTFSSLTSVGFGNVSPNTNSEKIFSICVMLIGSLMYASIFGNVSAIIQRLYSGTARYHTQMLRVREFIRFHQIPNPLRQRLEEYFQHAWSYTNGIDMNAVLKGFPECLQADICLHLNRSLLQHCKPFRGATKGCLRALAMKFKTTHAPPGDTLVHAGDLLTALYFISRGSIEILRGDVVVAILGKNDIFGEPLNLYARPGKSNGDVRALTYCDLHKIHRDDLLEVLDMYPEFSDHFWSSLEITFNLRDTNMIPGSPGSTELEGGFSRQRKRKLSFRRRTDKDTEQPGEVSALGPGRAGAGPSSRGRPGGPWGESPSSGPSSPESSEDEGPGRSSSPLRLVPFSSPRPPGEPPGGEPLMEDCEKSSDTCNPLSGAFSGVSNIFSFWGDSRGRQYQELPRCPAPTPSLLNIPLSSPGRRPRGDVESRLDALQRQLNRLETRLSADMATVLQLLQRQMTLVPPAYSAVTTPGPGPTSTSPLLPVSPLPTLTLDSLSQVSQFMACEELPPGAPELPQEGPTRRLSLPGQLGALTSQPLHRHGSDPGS
Method in brief: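 hERG channel binding assessed as displacement in an astemizole binding assay.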

[13] = AUC (0 to t) in Beagle dog at 10 mg/kg, po; assay type: ADME, organism-based, Canis lupus familiaris; conditions: in vivo
[14] = Protein binding in dog plasma at 1 uM after 6 hrs by LC-MS/MS based rapid equilibrium dialysis method; assay type: ADME, cell-free, Canis lupus familiaris; conditions: read-out: PPB (converted)
Method in brief: (§1)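 Plasma protein binding in rat, dog and human plasma determined by equilibrium dialysis.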

[15] = Protein binding in human plasma at 1 uM after 6 hrs by LC-MS/MS based rapid equilibrium dialysis method; assay type: ADME, cell-free; conditions: read-out: PPB (converted); method in brief: as §1
[16] = Terminal half life in Beagle dog at 10 mg/kg, po; assay type: ADME, organism-based, Canis lupus familiaris; conditions: in vivo, read-out: beta t1/2 (converted)
Method in brief: (§2)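 Beagle dogs received 10 mg/kg p.o. and 3 mg/kg i.v. in a pharmacokinetic study. From plasma exposure the authors derived AUC0-t, terminal half-life, intravenous clearance, volume of distribution and absolute oral bioavailability.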

[17] = Clearance in Beagle dog at 3 mg/kg, iv; assay type: ADME, organism-based, Canis lupus familiaris; conditions: in vivo
[18] = Volume of distribution in Beagle dog at 3 mg/kg, iv or at 10 mg/kg, po; assay type: ADME, organism-based, Canis lupus familiaris; conditions: in vivo; method in brief: as §2
[19] = biological target: Cytochrome P450 2A6 (Homo sapiens, UniProt P11509); experiment: Inhibition of CYP2A6 in human liver microsomes in presence of NADPH by LC-MS/MS analysis; assay type: ADME
Chain of Cytochrome P450 2A6 (P11509 whole entry, canonical isoform): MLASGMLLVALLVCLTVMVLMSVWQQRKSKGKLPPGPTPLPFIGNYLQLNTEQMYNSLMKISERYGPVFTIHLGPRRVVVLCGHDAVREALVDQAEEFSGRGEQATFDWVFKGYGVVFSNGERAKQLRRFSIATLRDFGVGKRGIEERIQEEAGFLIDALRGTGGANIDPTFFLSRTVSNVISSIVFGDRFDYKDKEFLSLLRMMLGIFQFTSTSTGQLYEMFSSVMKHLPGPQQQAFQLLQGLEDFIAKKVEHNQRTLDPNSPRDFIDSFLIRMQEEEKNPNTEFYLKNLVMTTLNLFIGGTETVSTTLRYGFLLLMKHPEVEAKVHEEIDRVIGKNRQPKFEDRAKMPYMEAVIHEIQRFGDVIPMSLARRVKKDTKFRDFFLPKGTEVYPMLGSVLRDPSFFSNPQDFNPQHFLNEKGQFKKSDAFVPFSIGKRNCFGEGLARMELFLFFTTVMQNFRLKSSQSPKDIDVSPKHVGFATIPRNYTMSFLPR
Method in brief: (§3)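 Pooled human liver microsomes. IC50 determined from isoform-specific marker activities for CYP1A2, 2A6, 2B6, 2C8, 2C9, 2C19 (mephenytoin hydroxylation) and 2E1.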

[20] = biological target: Cytochrome P450 2B6 (Homo sapiens, UniProt P20813); experiment: Inhibition of CYP2B6 in human liver microsomes in presence of NADPH by LC-MS/MS analysis; assay type: ADME; method in brief: as §3
Chain of Cytochrome P450 2B6 (P20813 whole entry): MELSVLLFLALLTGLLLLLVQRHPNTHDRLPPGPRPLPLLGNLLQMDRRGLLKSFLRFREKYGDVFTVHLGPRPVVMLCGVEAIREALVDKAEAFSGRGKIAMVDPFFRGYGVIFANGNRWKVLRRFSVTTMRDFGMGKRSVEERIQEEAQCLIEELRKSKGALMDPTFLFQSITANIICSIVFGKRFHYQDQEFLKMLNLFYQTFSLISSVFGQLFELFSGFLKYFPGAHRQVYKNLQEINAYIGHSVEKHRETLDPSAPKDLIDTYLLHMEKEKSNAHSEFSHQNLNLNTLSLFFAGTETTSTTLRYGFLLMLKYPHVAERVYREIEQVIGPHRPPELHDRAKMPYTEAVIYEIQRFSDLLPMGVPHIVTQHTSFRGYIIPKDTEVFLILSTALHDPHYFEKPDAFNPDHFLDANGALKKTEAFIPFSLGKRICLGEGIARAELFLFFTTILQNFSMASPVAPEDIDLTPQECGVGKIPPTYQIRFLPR

[21] = biological target: Cytochrome P450 2C8 (Homo sapiens, UniProt P10632); experiment: Inhibition of CYP2C8 in human liver microsomes in presence of NADPH by LC-MS/MS analysis; assay type: ADME; method in brief: as §3
Chain of Cytochrome P450 2C8 (P10632 whole entry): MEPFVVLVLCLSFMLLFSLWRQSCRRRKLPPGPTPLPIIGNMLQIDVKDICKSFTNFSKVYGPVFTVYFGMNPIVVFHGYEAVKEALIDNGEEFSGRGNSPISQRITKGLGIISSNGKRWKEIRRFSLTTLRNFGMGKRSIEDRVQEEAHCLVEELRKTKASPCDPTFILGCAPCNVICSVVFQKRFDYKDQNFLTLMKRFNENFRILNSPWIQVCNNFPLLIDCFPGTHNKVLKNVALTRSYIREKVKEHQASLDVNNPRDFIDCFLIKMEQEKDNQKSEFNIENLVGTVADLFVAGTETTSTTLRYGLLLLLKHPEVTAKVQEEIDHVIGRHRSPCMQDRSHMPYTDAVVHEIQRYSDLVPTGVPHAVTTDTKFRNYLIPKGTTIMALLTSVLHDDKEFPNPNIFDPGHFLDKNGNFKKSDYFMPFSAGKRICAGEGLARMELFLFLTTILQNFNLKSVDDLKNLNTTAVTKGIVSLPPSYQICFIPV

[22] = biological target: Cytochrome P450 2C9 (Homo sapiens, UniProt P11712); experiment: Inhibition of CYP2C9 in human liver microsomes in presence of NADPH by LC-MS/MS analysis; assay type: ADME; method in brief: as §3
[23] = biological target: Cytochrome P450 2E1 (Homo sapiens, UniProt P05181); experiment: Inhibition of CYP2E1 in human liver microsomes in presence of NADPH by LC-MS/MS analysis; assay type: ADME; method in brief: as §3
Chain of Cytochrome P450 2E1 (P05181 whole entry): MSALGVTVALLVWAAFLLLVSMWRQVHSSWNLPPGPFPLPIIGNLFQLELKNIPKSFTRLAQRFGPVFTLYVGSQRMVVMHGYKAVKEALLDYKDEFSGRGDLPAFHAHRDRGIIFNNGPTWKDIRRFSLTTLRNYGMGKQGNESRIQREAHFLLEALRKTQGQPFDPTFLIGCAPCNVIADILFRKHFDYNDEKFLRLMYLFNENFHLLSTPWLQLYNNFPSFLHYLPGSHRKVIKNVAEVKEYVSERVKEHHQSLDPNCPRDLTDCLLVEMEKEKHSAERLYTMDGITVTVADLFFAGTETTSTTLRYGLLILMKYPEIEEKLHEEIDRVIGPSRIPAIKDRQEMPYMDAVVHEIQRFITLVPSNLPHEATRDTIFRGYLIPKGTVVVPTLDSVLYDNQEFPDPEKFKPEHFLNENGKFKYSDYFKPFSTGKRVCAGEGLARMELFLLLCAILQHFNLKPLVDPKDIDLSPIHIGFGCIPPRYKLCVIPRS

[24] = test system: Rattus norvegicus; experiment: Cognitive enhancing effect in contextual fear conditioning rat model assessed as reversal of scopolamine-induced emotional memory deficits at 1 to 10 mg/kg, po administered for 1 hr followed by scopolamine challenge for 120 mins; assay type: functional, organism-based
[25] = test system: Rattus norvegicus; experiment: Increase in acetylcholine level in Wistar rat ventral hippocampus at 3 mg/kg, po after 6 hrs by LC-MS/MS based microdialysis method; assay type: functional, organism-based
Method in brief: (§4)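 Male Wistar rats (240−300 g) fitted under isoflurane with a ventral hippocampal guide cannula (AP −5.2, ML +5.0, DV −3.8 mm from bregma). Probe (4 mm membrane) inserted 16 h before study. Perfusion with aCSF pH 7.2 at 1.5 μL/min, 2 h stabilization, five basal 20-min samples. Test agent given p.o.; donepezil and memantine (1 mg/kg s.c. each) given 30 min later in combination arms. Dialysates collected 6 h (4 h for combination), acetylcholine measured by LC-MS/MS, expressed as % of mean basal.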

[26] = test system: Rattus norvegicus; experiment: Increase in acetylcholine level in Wistar rat ventral hippocampus at 1 mg/kg, po after 6 hrs by LC-MS/MS based microdialysis method; assay type: functional, organism-based; method in brief: as §4
[27] = test system: Rattus norvegicus; experiment: Increase in acetylcholine level in Wistar rat ventral hippocampus at 3 mg/kg, po in presence of 1 mg/kg of donepezil and memantine administered sc 30 mins post compound treatment measured after 4 hrs by LC-MS/MS based microdialysis method relative to control; assay type: functional; method in brief: as §4
[28] = test system: Salmonella typhimurium; experiment: Mutagenicity in Salmonella typhimurium TA1535 in absence of metabolic activation; assay type: toxicity; conditions: salmonella enterica subsp. enterica serovar typhimurium
[29] = test system: PBL; experiment: Nonclastogenic effect in human PBL by chromosomal aberration test; assay type: cell-based
[30] = test system: Homo sapiens; experiment: Toxicity in healthy male and female human subjects administered as single ascending dose for 14 days; conditions: in vivo, 336 h
[31] = test system: Rattus norvegicus; experiment: Toxicity in Wistar rat assessed as induction of cholinergic side effects at 1 and 3 mg/kg, po in presence of 1 mg/kg of donepezil and memantine administered sc 30 mins post compound treatment measured after 4 hrs by LC-MS/MS based microdialysis method relative to control; assay type: organism-based; conditions: in vivo
Method in brief: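 The probe (4 mm membrane) was inserted 16 h before the study and perfused with aCSF (pH 7.2) at 1.5 μL/min, with 2 h stabilization. Five 20-min basal samples were taken before oral compound. Donepezil and memantine (1 mg/kg s.c. each) were given 30 min later. Dialysates were collected for 4 h and acetylcholine measured by LC-MS/MS as % of basal. Comparison was against donepezil+memantine by two-way ANOVA.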

Activity [1]: inactive | IC50 [2]: 13.2 µM | Cmax [3]: 272 ng/mL | AUC(0-t) [4]: 784 ng·h/mL | bioavailability [5]: 24.9% | half-life [6]: 57 min | clearance [7]: 53 mL/min/kg | Kp [8]: 1.48 | inhibition [10]: > 50% | Ki [11]: 616 nM | AUC(0-t) [13]: 1360 ng·h/mL | fraction unbound at 6 h, 1 µM [14]: 0.014 | fraction unbound at 6 h, 1 µM [15]: 0.02 | half-life [16]: 210 min | clearance [17]: 46.4 mL/min/kg | Vd [18]: 7.5 L/kg | IC50 [19]: > 10 µM | IC50 [20]: > 10 µM | IC50 [21]: > 10 µM | IC50 [22]: > 10 µM | IC50 [23]: > 10 µM
SMILES: COc1ccc2c(c1)c(CN1CCN(C)CC1)cn2S(=O)(=O)c1ccccc1Br.CS(=O)(=O)O.O
Activity [9]: Active | inhibition (INH) [12]: Not Active | Activity [24]: Active | Activity [25]: Active | Activity [26]: inactive | Activity [27]: 2136% | Activity [28]: Non-Toxic | Activity [29]: Non-Toxic | Activity [30]: Non-Toxic | Activity [31]: Non-Toxic
